Assay results as given in ChEMBL document CHEMBL5357047, “The development of thymol-isatin hybrids as broad-spectrum antibacterial agents with potent anti-MRSA activity” (RSC Med Chem, 2024).
≈ marks a conversion by molar mass, not a printed value. Calls of active or inactive are those of the source. No cut-off for these calls is given here.

Key:
Staphylococcus aureus [1] = assay: Anti-biofilm activity against Methicillin-resistant Staphylococcus aureus assessed as mean thickness of biofilm at 2XMIC measured after 48 hrs by crystal violet staining based phase contrast microscopy (reference value: 15.03+/-1.63 um); type: functional
Klebsiella pneumoniae = assay: Antibacterial activity against Klebsiella pneumoniae MTCC 109 assessed as inhibition of bacterial growth at 50 uM measured after 48 hrs by agar well diffusion method; type: functional; settings: read-out: IZ
Staphylococcus aureus [2] = assay: Anti-biofilm activity against Methicillin-resistant Staphylococcus aureus assessed as reduction in biofilm formation at 2XMIC measured after 48 hrs by crystal violet staining based analysis; type: functional
Procedure, shortened: (§1)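 Non-adherent cells washed off with water, stained with 0.5% crystal violet 30 min at 25 °C, dye eluted with 95% ethanol, OD 545 nm. Reported as % reduction versus untreated control. Triplicate.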

[3] = tested on: Staphylococcus epidermidis; assay: Antibacterial activity against Staphylococcus epidermidis MTCC 435 assessed as inhibition of bacterial growth at 50 uM measured after 48 hrs by agar well diffusion method; type: functional; settings: read-out: IZ
Staphylococcus aureus [4] = assay: Anti-biofilm activity against Methicillin-resistant Staphylococcus aureus assessed as interruption in well organized and aggregated biofilm at 1/2 to 2X MIC measured after 48 hrs by scanning electron microscopy; type: functional, organism-based
Staphylococcus aureus [5] = assay: Anti-biofilm activity against Methicillin-resistant Staphylococcus aureus assessed as reduction in biofilm formation at 1/2XMIC measured after 48 hrs by crystal violet staining based analysis; type: functional; procedure, shortened: as §1
Staphylococcus aureus [6] = assay: Bactericidal activity against Methicillin-resistant Staphylococcus aureus ATCC 33591 assessed as inhibition of bacterial growth measured after 48 hrs by agar plate method; type: functional
Procedure, shortened: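 MBC: aliquots from microdilution wells without colour change subcultured on drug-free Mueller Hinton agar, 48 h at 37 °C aerobically. MBC is the lowest concentration with no visible growth. Triplicate.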

[7] = Selectivity index, ratio of IC50 for cytotoxicity against mouse L929 cells to MIC for antibacterial activity against clinically isolated Methicillin-resistant Staphylococcus aureus; type: toxicity, cell-based; settings: read-out: Selectivity Index
[8] = biological target: T1, 4,4'-diapophytoene synthase (Staphylococcus aureus) (UniProt A9JQL9); assay: Inhibition of CrtM in Methicillin-resistant Staphylococcus aureus assessed as inhibition of staphyloxanthin production by measuring reduction in 4,4'-diaponeurosporene level at 1/4XMIC measured after 24 hrs by spectroscopic analysis
T1 sequence (whole entry): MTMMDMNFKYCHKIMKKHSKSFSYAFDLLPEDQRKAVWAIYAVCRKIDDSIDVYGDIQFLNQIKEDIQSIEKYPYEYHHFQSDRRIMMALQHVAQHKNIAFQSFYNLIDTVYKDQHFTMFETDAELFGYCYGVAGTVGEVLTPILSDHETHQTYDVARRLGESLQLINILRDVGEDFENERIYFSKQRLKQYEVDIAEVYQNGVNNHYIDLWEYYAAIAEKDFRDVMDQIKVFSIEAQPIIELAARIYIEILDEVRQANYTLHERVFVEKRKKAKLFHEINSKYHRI
Procedure, shortened: (§2)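 Cells pelleted, PBS-washed, extracted overnight in methanol at 37 °C. Supernatant absorbance read at 462 nm (staphyloxanthin), 286 nm (4,4′-diapophytoene), 435 nm (4,4′-diaponeurosporene) or 455 nm (4,4′-diaponeurosporenic acid). % inhibition = (control − treated)/control × 100.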

[9] = tested on: Staphylococcus epidermidis; assay: Bactericidal activity against Staphylococcus epidermidis MTCC 435 assessed as inhibition of bacterial growth measured after 48 hrs by agar plate method; type: functional
Procedure, shortened: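 MBC: 10 μL from wells showing no INT colour change after broth microdilution subcultured on drug-free Mueller Hinton agar, 48 h at 37 °C aerobically; lowest concentration with no visible growth taken as MBC (μM). Triplicate.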

Staphylococcus aureus [10] = assay: Anti-biofilm activity against Methicillin-resistant Staphylococcus aureus assessed as reduction in integrated density of biofilms at 1/2 to 2XMIC measured after 48 hrs by Syto-9 staining based fluorescence microscopy; type: functional, organism-based
Procedure, shortened: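 After PBS washes, stained with SYTO-9 ([…]) 15 min at 25 °C and imaged by fluorescence microscopy (excitation 480 nm). Integrated density quantified from images. Triplicate, mean ± SD.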

[11] = biological target: T1, 4,4'-diapophytoene synthase (Staphylococcus aureus); assay: Inhibition of CrtM in Methicillin-resistant Staphylococcus aureus assessed as inhibition of staphyloxanthin production by measuring reduction in 4,4'-diapophytoene level at 1/4XMIC measured after 24 hrs by spectroscopic analysis; procedure, shortened: as §2

With `Cc1ccc(C(C)C)c(OCc2cn(CCCN3C(=O)C(=O)c4ccccc43)nn2)c1` the Activity (Staphylococcus aureus [1]) was 0.16 um, the zone of inhibition at 50 µM (Klebsiella pneumoniae) was 21.4 mm and the “inhibition (INH)” value (Staphylococcus aureus [2]) was 96.21%. For the same compound, the zone of inhibition at 50 µM [3] was 25.5 mm, the Activity (Staphylococcus aureus [4]) was “Active” and the “inhibition (INH)” value (Staphylococcus aureus [5]) was 78.43%. For the same compound, the MBC (Staphylococcus aureus [6]) was 7.8 µM (≈ 3.26 µg/mL), the selectivity ratio [7] was 65 and the inhibition [8] was 85%. For the same compound, the MBC [9] was 7.8 µM (≈ 3.26 µg/mL), the Activity (Staphylococcus aureus [10]) was “Active” and the inhibition [11] was 86%.
